Data on 1 compound can be found in ChEMBL document CHEMBL5214907 (J Med Chem, 2021).

Experiment [1] has as its target Neuronal acetylcholine receptor; alpha3/beta2 (Rattus norvegicus, UniProt P04757+P12390). Nature of the experiment: Inhibition of rat alpha3beta2 nAChR expressed in xenopus oocytes assessed as inhibition of Ach- induced response at -70 mV holding potential and measured for 1 to 5 days in presence of Ach stimulation by voltage-clamp based electrophysiological method. In kind it is cell-based, Oocyte. In short, it runs like this:
(§1)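 Xenopus oocytes expressing cloned rat or human nAChR subtypes, recorded 1–5 d after injection. Held at −70 mV at room temperature and pulsed with ACh for 1 s every 60 s while peptide was flowed on. Where noted, Ba²⁺ replaced Ca²⁺ to limit current run-up after block. Values from 3–5 separate oocytes.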

Experiment [2] is described as follows: Inhibition of human alpha1beta1deltaepsilon nAChR expressed in xenopus oocytes assessed as inhibition of Ach- induced response at -70 mV holding potential and measured for 1 to 5 days in presence of Ach stimulation by voltage-clamp based electrophysiological method. The format is cell-based. Particulars: Oocyte. In short, it runs like this:
as §1

Experiment [3] has as its target Neuronal acetylcholine receptor; alpha2/beta2 (Homo sapiens, UniProt P17787+Q15822). Nature of the experiment: Inhibition of human alpha2beta2 nAChR expressed in xenopus oocytes assessed as inhibition of Ach- induced response at -70 mV holding potential and measured for 1 to 5 days in presence of Ach stimulation by voltage-clamp based electrophysiological method. The format is cell-based, Oocyte. In short, it runs like this:
as §1

For experiment [4], the target named is Nicotinic acetylcholine receptor alpha9/alpha10 (Rattus norvegicus, UniProt P43144+Q9JLB5). In kind it is cell-based, Oocyte.
The target in experiment [5] is Neuronal acetylcholine receptor; alpha9/alpha10 (Homo sapiens, UniProt Q9GZZ6+Q9UGM1). Nature of the experiment: Inhibition of human alpha9alpha10 nAChR expressed in xenopus oocytes assessed as inhibition of Ach- induced response at -70 mV holding potential and measured for 1 to 5 days in presence of Ach stimulation by voltage-clamp based electrophysiological method. In kind it is cell-based, Oocyte. In short, it runs like this: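 Two-electrode voltage clamp on Xenopus oocytes expressing human α9α10, recorded 1–5 d after injection. Held at −70 mV at room temperature in Ca²⁺-containing ND-96. A 1 s pulse of 100 µM ACh was given every 60 s and peptide was flowed on. IC50 with 95% CI from 3–5 separate oocytes.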

Experiment [6] has as its target Neuronal acetylcholine receptor; alpha2/beta2 (Rattus norvegicus, UniProt P12389+P12390). Briefly: Inhibition of rat alpha2beta2 nAChR expressed in xenopus oocytes assessed as inhibition of Ach- induced response at -70 mV holding potential and measured for 1 to 5 days in presence of Ach stimulation by voltage-clamp based electrophysiological method. In kind it is cell-based, Oocyte. The method in brief: as §1

Experiment [7] has as its target Neuronal acetylcholine receptor; alpha2/beta4 (Homo sapiens, UniProt P30926+Q15822). Briefly: Inhibition of human alpha2beta4 nAChR expressed in xenopus oocytes assessed as inhibition of Ach- induced response at -70 mV holding potential and measured for 1 to 5 days in presence of Ach stimulation by voltage-clamp based electrophysiological method. In kind it is cell-based, Oocyte. The method in brief:
as §1

The target of experiment [8] is Neuronal acetylcholine receptor; alpha2/beta4 (Rattus norvegicus, UniProt P12389+P12392). Nature of the experiment: Inhibition of rat alpha2beta4 nAChR expressed in xenopus oocytes assessed as inhibition of Ach- induced response at -70 mV holding potential and measured for 1 to 5 days in presence of Ach stimulation by voltage-clamp based electrophysiological method. In kind it is cell-based, Oocyte. In short, it runs like this:
as §1

Experiment [9] addresses Neuronal acetylcholine receptor; alpha3/beta2 (Homo sapiens, UniProt P17787+P32297). Briefly: Inhibition of human alpha3beta2 nAChR expressed in xenopus oocytes assessed as inhibition of Ach- induced response at -70 mV holding potential and measured for 1 to 5 days in presence of Ach stimulation by voltage-clamp based electrophysiological method. The format is cell-based, Oocyte. In short, it runs like this:
as §1

In experiment [10] the target is Neuronal acetylcholine receptor; alpha3/beta4 (Homo sapiens, UniProt P30926+P32297). Briefly: Inhibition of human alpha3beta4 nAChR expressed in xenopus oocytes assessed as inhibition of Ach- induced response at -70 mV holding potential and measured for 1 to 5 days in presence of Ach stimulation by voltage-clamp based electrophysiological method. The format is cell-based, Oocyte. The method in brief: as §1
Chain of Neuronal acetylcholine receptor; alpha3/beta4 (Homo sapiens, UniProt P30926+P32297) (P30926 whole entry): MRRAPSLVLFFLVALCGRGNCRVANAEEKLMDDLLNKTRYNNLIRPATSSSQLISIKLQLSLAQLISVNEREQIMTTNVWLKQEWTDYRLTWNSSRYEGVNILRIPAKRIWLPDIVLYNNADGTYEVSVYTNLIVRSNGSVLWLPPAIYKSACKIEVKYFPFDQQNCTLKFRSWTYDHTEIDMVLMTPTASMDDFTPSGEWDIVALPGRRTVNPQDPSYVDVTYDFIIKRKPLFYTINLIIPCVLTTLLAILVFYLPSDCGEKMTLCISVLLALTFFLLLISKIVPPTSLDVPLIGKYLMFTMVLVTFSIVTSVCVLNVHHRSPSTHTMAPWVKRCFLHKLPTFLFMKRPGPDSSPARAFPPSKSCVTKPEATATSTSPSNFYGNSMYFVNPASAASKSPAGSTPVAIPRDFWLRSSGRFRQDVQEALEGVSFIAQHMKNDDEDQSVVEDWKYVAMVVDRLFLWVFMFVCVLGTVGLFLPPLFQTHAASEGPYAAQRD
Chain of Neuronal acetylcholine receptor; alpha3/beta4 (Homo sapiens, UniProt P30926+P32297) (P32297 whole entry): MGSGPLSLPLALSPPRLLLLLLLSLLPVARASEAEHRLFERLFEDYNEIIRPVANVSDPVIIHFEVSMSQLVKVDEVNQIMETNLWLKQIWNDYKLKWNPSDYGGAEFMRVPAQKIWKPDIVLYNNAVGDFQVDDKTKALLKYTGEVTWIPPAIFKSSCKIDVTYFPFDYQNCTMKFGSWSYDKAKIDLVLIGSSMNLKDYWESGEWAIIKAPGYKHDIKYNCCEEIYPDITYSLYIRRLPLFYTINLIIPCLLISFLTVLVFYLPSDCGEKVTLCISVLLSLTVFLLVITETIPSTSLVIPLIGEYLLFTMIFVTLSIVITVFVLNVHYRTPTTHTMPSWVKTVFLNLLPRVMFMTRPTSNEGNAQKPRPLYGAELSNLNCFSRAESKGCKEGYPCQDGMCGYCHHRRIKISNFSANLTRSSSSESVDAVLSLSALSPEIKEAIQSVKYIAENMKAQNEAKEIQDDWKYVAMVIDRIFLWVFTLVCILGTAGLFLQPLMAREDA

For experiment [11], the target named is Neuronal acetylcholine receptor; alpha3/beta4 (Rattus norvegicus, UniProt P04757+P12392). Briefly: Inhibition of rat alpha3beta4 nAChR expressed in xenopus oocytes assessed as inhibition of Ach- induced response at -70 mV holding potential and measured for 1 to 5 days in presence of Ach stimulation by voltage-clamp based electrophysiological method. The format is cell-based, Oocyte. The method in brief: as §1

Experiment [12] concerns the target Neuronal acetylcholine receptor; alpha4/beta2 (Homo sapiens, UniProt P17787+P43681). Briefly: Inhibition of human alpha4beta2 nAChR expressed in xenopus oocytes assessed as inhibition of Ach- induced response at -70 mV holding potential and measured for 1 to 5 days in presence of Ach stimulation by voltage-clamp based electrophysiological method. The format is cell-based, Oocyte. In short, it runs like this:
as §1

Experiment [13] deals with Neuronal acetylcholine receptor; alpha4/beta2 (Rattus norvegicus, UniProt P09483+P12390). Briefly: Inhibition of rat alpha4beta2 nAChR expressed in xenopus oocytes assessed as inhibition of Ach- induced response at -70 mV holding potential and measured for 1 to 5 days in presence of Ach stimulation by voltage-clamp based electrophysiological method. In kind it is cell-based, Oocyte. In short, it runs like this: as §1

The target in experiment [14] is Neuronal acetylcholine receptor; alpha4/beta4 (Homo sapiens, UniProt P30926+P43681). Nature of the experiment: Inhibition of human alpha4beta4 nAChR expressed in xenopus oocytes assessed as inhibition of Ach- induced response at -70 mV holding potential and measured for 1 to 5 days in presence of Ach stimulation by voltage-clamp based electrophysiological method. In kind it is cell-based, Oocyte. The method in brief:
as §1

For experiment [15], the target named is Neuronal acetylcholine receptor; alpha4/beta4 (Rattus norvegicus, UniProt P09483+P12392). Nature of the experiment: Inhibition of rat alpha4beta4 nAChR expressed in xenopus oocytes assessed as inhibition of Ach- induced response at -70 mV holding potential and measured for 1 to 5 days in presence of Ach stimulation by voltage-clamp based electrophysiological method. In kind it is cell-based, Oocyte. The method in brief:
as §1

Experiment [16] addresses Nicotinic acetylcholine receptor alpha6/alpha3/beta4 (Homo sapiens, UniProt P30926+P32297+Q15825). Briefly: Inhibition of human alpha6/alpha3beta4 nAChR expressed in xenopus oocytes assessed as inhibition of Ach- induced response at -70 mV holding potential and measured for 1 to 5 days in presence of Ach stimulation by voltage-clamp based electrophysiological method. The format is cell-based, Oocyte. In short, it runs like this:
as §1

The target of experiment [17] is Nicotinic acetylcholine receptor alpha6/alpha3/beta4 (Rattus norvegicus, UniProt P04757+P12392+P43143). Nature of the experiment: Inhibition of rat alpha6/alpha3beta4 nAChR expressed in xenopus oocytes assessed as inhibition of Ach- induced response at -70 mV holding potential and measured for 1 to 5 days in presence of Ach stimulation by voltage-clamp based electrophysiological method. In kind it is cell-based, Oocyte. In short, it runs like this: as §1

The nature of experiment [18]: Inhibition of human alpha6/alpha3beta2beta3 nAChR expressed in xenopus oocytes assessed as inhibition of Ach- induced response at -70 mV holding potential and measured for 1 to 5 days in presence of Ach stimulation by voltage-clamp based electrophysiological method. The format is cell-based. To be noted: Oocyte. The method in brief:
as §1

Experiment [19] has as its target Nicotinic acetylcholine receptor alpha6/alpha3/beta2/beta3 (Rattus norvegicus, UniProt P04757+P12390+P12391+P43143). Briefly: Inhibition of rat alpha6/alpha3beta2beta3 nAChR expressed in xenopus oocytes assessed as inhibition of Ach- induced response at -70 mV holding potential and measured for 1 to 5 days in presence of Ach stimulation by voltage-clamp based electrophysiological method. In kind it is cell-based, Oocyte. The method in brief: as §1

Experiment [20] concerns the target Neuronal acetylcholine receptor subunit alpha-7 (Homo sapiens, UniProt P36544). Nature of the experiment: Inhibition of human alpha7 nAChR expressed in xenopus oocytes assessed as inhibition of Ach- induced response at -70 mV holding potential and measured for 1 to 5 days in presence of Ach stimulation by voltage-clamp based electrophysiological method. In kind it is cell-based, Oocyte. In short, it runs like this: as §1

Experiment [21] addresses Neuronal acetylcholine receptor subunit alpha-7 (Rattus norvegicus, UniProt Q05941). Briefly: Inhibition of rat alpha7 nAChR expressed in xenopus oocytes assessed as inhibition of Ach- induced response at -70 mV holding potential and measured for 1 to 5 days in presence of Ach stimulation by voltage-clamp based electrophysiological method. The format is cell-based, Oocyte. The method in brief: as §1

The subject of the next experiment is Mus musculus. Nature of the experiment: Analgesic activity against oxaliplatin-induced peripheral neuropathic pain mouse model assessed as reversal of oxaliplatin-induced cold allodynia by measuring withdrawal latency at 4 to 40 microg/kg, sc for 22 days (5 days per week) and measured after 24 hrs post-injection by cold-plate test chamber analysis. In kind it is functional, organism-based. To be noted: dose 4-40 µg/kg, time 22.0 day. In short, it runs like this: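 Mice, 8 per group. Oxaliplatin 3.5 mg/kg i.p. and peptide 4 or 40 µg/kg s.c., both in sterile 0.9% NaCl, given daily Wed–Fri and Mon–Tue through day 22; controls received saline. Cold allodynia tested on days 8, 15 and 22, 24 h after the last injection. Cold plate: 2–5 min acclimation at 23 °C, then cooled 10 °C/min until both forepaws lifted with shaking or licking. Mean ± SEM versus vehicle.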

The structures appear in SMILES notation. Active and inactive are the calls of the source. The calls are words filed in the database; no cut-off is given here.

One may read the IC50 as the concentration that inhibits the measured activity by half.

Chain of Nicotinic acetylcholine receptor alpha6/alpha3/beta4 (Homo sapiens, UniProt P30926+P32297+Q15825) (P30926 whole entry): as the sequence (P30926 whole entry) above
Chain of Nicotinic acetylcholine receptor alpha6/alpha3/beta4 (Homo sapiens, UniProt P30926+P32297+Q15825) (P32297 whole entry): as the sequence (P32297 whole entry) above
Chain of Nicotinic acetylcholine receptor alpha6/alpha3/beta4 (Homo sapiens, UniProt P30926+P32297+Q15825) (Q15825 whole entry): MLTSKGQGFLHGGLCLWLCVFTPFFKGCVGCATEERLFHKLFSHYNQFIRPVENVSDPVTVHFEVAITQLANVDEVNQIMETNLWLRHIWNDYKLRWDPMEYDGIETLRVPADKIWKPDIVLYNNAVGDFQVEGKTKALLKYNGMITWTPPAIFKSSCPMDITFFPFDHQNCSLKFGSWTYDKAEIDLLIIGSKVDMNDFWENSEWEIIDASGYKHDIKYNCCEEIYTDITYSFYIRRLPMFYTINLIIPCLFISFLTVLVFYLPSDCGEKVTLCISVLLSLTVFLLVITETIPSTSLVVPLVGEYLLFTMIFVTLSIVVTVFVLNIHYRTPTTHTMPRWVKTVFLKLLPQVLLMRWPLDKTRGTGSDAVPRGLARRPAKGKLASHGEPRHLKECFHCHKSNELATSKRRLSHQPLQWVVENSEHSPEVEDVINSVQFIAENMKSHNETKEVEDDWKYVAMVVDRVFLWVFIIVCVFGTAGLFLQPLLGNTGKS
Chain of Neuronal acetylcholine receptor; alpha2/beta4 (Homo sapiens, UniProt P30926+Q15822) (P30926 whole entry): as the sequence (P30926 whole entry) above
Chain of Neuronal acetylcholine receptor; alpha2/beta4 (Homo sapiens, UniProt P30926+Q15822) (Q15822 whole entry): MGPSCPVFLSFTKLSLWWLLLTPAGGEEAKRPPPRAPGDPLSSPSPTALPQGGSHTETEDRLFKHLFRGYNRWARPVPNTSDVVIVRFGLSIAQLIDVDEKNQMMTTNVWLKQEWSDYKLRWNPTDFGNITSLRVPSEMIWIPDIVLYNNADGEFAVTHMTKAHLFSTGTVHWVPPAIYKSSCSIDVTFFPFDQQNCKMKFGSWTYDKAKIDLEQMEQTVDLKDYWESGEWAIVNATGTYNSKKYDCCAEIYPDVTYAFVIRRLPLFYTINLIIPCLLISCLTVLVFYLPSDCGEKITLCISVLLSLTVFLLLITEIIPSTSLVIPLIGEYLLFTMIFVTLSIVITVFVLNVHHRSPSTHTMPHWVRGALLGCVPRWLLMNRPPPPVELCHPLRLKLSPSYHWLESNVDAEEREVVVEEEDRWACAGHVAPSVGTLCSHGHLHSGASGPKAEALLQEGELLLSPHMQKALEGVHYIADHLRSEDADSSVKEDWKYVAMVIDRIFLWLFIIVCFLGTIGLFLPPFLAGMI
Chain of Neuronal acetylcholine receptor; alpha4/beta4 (Homo sapiens, UniProt P30926+P43681) (P30926 whole entry): as the sequence (P30926 whole entry) above
Chain of Neuronal acetylcholine receptor; alpha4/beta4 (Homo sapiens, UniProt P30926+P43681) (P43681 whole entry): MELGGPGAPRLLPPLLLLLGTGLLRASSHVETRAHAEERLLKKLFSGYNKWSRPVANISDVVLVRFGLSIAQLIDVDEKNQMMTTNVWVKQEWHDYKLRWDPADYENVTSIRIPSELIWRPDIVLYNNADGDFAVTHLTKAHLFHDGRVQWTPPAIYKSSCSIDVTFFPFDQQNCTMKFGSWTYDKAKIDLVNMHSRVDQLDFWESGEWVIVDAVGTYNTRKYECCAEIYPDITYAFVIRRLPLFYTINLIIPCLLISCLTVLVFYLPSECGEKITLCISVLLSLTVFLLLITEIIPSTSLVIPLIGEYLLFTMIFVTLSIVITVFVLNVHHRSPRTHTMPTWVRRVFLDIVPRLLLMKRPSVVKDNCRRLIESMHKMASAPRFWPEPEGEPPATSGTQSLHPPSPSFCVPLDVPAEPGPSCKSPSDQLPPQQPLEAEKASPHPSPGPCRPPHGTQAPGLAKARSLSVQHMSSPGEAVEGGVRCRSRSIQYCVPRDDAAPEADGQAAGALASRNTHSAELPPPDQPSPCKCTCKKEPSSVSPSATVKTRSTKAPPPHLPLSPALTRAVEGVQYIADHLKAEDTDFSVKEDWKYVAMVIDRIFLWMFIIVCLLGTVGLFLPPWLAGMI

Regarding `C[C@@H](O)[C@@H]1NC(=O)[C@H]2NC(=O)[C@H](NC(=O)CN)CSSC[C@H](NC(=O)[C@H](CCCNC(=N)N)NC(=O)[C@@H]3CCCN3C(=O)[C@H](CC(=O)O)NC1=O)C(=O)N[C@@H](CCCNC(=N)N)C(=O)N[C@@H](Cc1ccc(O)c(I)c1)C(=O)N[C@@H](CCCN)C(=O)N[C@H](C(=O)N[C@H](CC(=O)N[C@@H](CCCNC(=N)N)C(=O)O)Cc1ccc(O)cc1)CSSC2(C)C`, the IC50 is greater than 10 µM in experiment [1]; greater than 10 µM in [2]; greater than 10 µM in experiment [3]; 0.00039 µM in experiment [4]; 0.05 nM in experiment [5]; greater than 10 µM in experiment [6]. Moreover, the IC50 in experiment [7], in experiment [8], in experiment [9], in experiment [10], in experiment [11] and in experiment [12] was greater than 10 µM in each case. Also, the IC50 in [13], in experiment [14], in experiment [15], in experiment [16], in [17] and in experiment [18] was greater than 10 µM each time. Moreover, the IC50 in experiment [19] was greater than 10 µM; in experiment [20], 0.115 µM; in [21], greater than 0.333 µM. In addition, in the experiment on Mus musculus, the result was Active.
